# Assay results taken from PubChem BioAssay AID602219 (Southern Research Specialized Biocontainment Screening …, 2012).
# Records with an inconclusive call do not appear. Activity calls are given as the source filed them.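 Rule for the calls: active = inhibition of 30% or more at any tested concentration; inactive = the rest, inconclusive results apart.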
# Molecular target: M1-family alanyl aminopeptidase (Plasmodium falciparum 3D7)
# Assay: PfM1AAP enzyme inhibition, dose response, selectivity assay for PfM18AAP inhibitor project, biochemical, QFRET, H-Leu-NHMec substrate, set 2 (AID 602219)
# Settings: recombinant PfM1AAP, H-Leu-NHMec fluorogenic cleavage
# How it was run: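 assay system = purified recombinant Plasmodium falciparum M1 alanyl aminopeptidase (rPfM1AAP) | input = 5 µg/mL rPfM1AAP | schedule = enzyme reaction 90 min at room temperature | signal = fluorescence of released NHMec, excitation 370 nm, emission 460 nm | read-out basis = IC50 from 4-parameter logistic fit, limits fixed 0–100% | control set = full-reaction wells versus no-enzyme background wells for normalization | replicates = triplicate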
row,IC50,Compound
1,29.8 µM,Oc1ccc(CCNc2c3ccccc3nc3ccccc23)cc1O
2,46.4 µM,Oc1ccc(CCNc2ccnc3ccccc23)cc1O
3,63 µM,Oc1ccc(-c2csc(NC3CCCC3)n2)cc1O
4,70.1 µM,CN1CCN(c2nc(-c3ccc(O)c(O)c3)cs2)CC1
5,25.9 µM,Oc1ccc(-c2csc(Nc3ncccn3)n2)cc1O

# Same assay, conditions: recombinant PfM1AAP, H-Leu-NHMec fluorogenic cleavage; at 100 µM (top of the series)
row,inhibition,Compound
1,inactive,COc1ccc(CCNC(c2ccccc2)c2ccccc2)cc1OC
2,inactive,CN1CCN(CCCc2ccc(O)c(O)c2)CC1
3,inactive,CN1CCN(CCc2ccc(O)c(O)c2)CC1
4,inactive,COc1ccc(CCCN2CCN(C)CC2)cc1OC
